A short description of series [1]: Inhibition of hedgehog signaling pathway in mouse C3H10T1/2 cells assessed as inhibition of hedgehog-induced cell differentiation after 48 hrs by luminescence assay. It counts as cell-based. Particulars: C3H 10T1/2, 48 h.
The nature of series [2]: Inhibition of hedgehog signaling pathway in mouse Light2 cells in Shh conditioned medium by Gli-luciferase reporter gene assay. It counts as cell-based. Particulars: Mus musculus. A digest of the protocol: (§1)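 Light II cells (NIH-3T3 stably transfected with Gli-responsive firefly luciferase and Renilla expression vector) stimulated with ShhN conditioned medium. This medium was collected from ShhN-transfected HEK293 cells kept in 0.1% FBS. Firefly luciferase normalized to Renilla. IC50 given as mean ± SD (nM) from three separate experiments.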
(Reporter assays use an easily measured gene product as a stand-in for the process of interest.)

Series [3] is filed under the species Mus musculus. The experiment in a line: Inhibition of hedgehog signaling pathway in mouse Light2 cells in Shh conditioned medium at 1 uM by Gli-luciferase reporter gene assay relative to control. It counts as cell-based.
For series [4], the species on record is Mus musculus. Put plainly: Inhibition of hedgehog signaling pathway in mouse Ptch+/- p53-/- medulloblastoma cells assessed as reduction in GLI1 mRNA expression at 5 uM by RT-qPCR analysis. A digest of the protocol: (§2)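 ptch+/−;p53−/− medulloblastoma cells kept in Neurobasal A/B-27 medium with EGF and bFGF, then treated. Gli1 and ptch1 mRNA measured by RT-qPCR. Data given as mean ± SD.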

For series [5], the species on record is Mus musculus. The experiment in a line: Inhibition of hedgehog signaling pathway in mouse Ptch+/- p53-/- medulloblastoma cells assessed as reduction in ptch1 mRNA expression at 5 uM by RT-qPCR analysis. The procedure, abridged: as §2
Background: Real-time PCR tracks product formation cycle by cycle.

The nature of series [6]: Inhibition of hedgehog signaling pathway in mouse Shh Light2 cells harboring Gli2 plasmid assessed as reduction in Gli2-mediated transcriptional activity by luciferase reporter gene assay. It counts as cell-based.
A short description of series [7]: Inhibition of hedgehog signaling pathway in mouse Shh Light2 cells assessed as reduction in ShhN-induced GLI-mediated transcriptional activity by luciferase reporter gene assay. It counts as cell-based. A digest of the protocol: as §1
A short description of series [8]: Inhibition of hedgehog signaling pathway in mouse Shh Light2 cells harboring Gli1 plasmid assessed as reduction in Gli1-mediated transcriptional activity by luciferase reporter gene assay. It counts as cell-based.
A short description of series [9]: Antitumor activity against mouse Ptch+/- p53-/- medulloblastoma cells implanted in athymic nude mouse assessed as tumor growth inhibition at 25 mg/kg, ip bid for 15 consecutive days. It counts as functional. Particulars: Medulloblastoma cell, read-out: TGI. The procedure, abridged: (§3)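 Spontaneous ptch+/−;p53−/− intracranial medulloblastomas passaged subcutaneously in athymic nude mice, then 1 mm3 fragments implanted in the right flank. Dosing started at 100−150 mm3 tumor volume, n = 5. Drug given ip twice daily for 15 days as a suspension in 0.5% methylcellulose, 0.2% Tween-80. Caliper volume (length × width2/2) taken twice weekly. TGI calculated on the last day from growth versus vehicle.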

Series [10] deals with Mus musculus. Put plainly: Toxicity in athymic nude mouse implanted with mouse Ptch+/- p53-/- medulloblastoma cells assessed as body weight loss at 25 to 50 mg/kg, ip bid for 15 consecutive days. As to conditions: in vivo. It counts as organism-based. The procedure, abridged:
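Body weight of nude mice (n = 5) carrying medulloblastoma allografts was followed during 15 days of twice-daily ip dosing in 0.5% methylcellulose/0.2% Tween-80 suspension. Data given as mean ± SD.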

The next series relates to KB. The experiment in a line: Cytotoxicity against human KB cells. It counts as cell-based.
The nature of series [11]: Inhibition of hedgehog signaling pathway in mouse Light2 cells harboring wild type Smo after 36 hrs by Gli luciferase activity. It counts as cell-based. The procedure, abridged:
(§4)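 Light II cells (NIH-3T3 stably carrying Gli-responsive firefly luciferase and Renilla vector) transfected with wild-type, D473H or W535L Smo plasmid. Exposed to compound for 36 h, then dual luciferase assay with firefly/Renilla normalization. IC50 derived and given as mean ± SD.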

Series [12] can be described thus: Inhibition of hedgehog signaling pathway in mouse Light2 cells harboring Smo D473H mutant after 36 hrs by Gli luciferase activity. It counts as cell-based. A digest of the protocol: as §4
Series [13] can be described thus: Inhibition of hedgehog signaling pathway in mouse Light2 cells harboring Smo W535L mutant after 36 hrs by Gli luciferase activity. It counts as cell-based. The procedure, abridged:
as §4

A short description of series [14]: Antitumor activity against mouse Ptch+/- p53-/- medulloblastoma cells implanted in athymic nude mouse assessed as tumor growth inhibition at 50 mg/kg, ip bid for 15 consecutive days. It counts as functional. Particulars: Medulloblastoma cell, read-out: TGI. A digest of the protocol:
as §3

Series [15] is filed under the species Mus musculus. Put plainly: Inhibition of hedgehog signaling pathway in mouse NIH/3T3 cells assessed as downregulation of Shh-induced Gli1 mRNA expression levels at 100 nM after 36 hrs by RT-qPCR analysis. It counts as cell-based. The procedure, abridged:
(§5)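 NIH-3T3 or C3H10T1/2 cells treated as indicated for 36 h, then collected for RT-qPCR of Gli1 and ptch1 mRNA. Data given as mean ± SD.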

For series [16], the species on record is Mus musculus. The experiment in a line: Inhibition of hedgehog signaling pathway in mouse C3H10T1/2 cells assessed as downregulation of Shh-induced Gli1 mRNA expression levels at 100 nM after 36 hrs by RT-qPCR analysis. It counts as cell-based. A digest of the protocol:
as §5

The species named for series [17] is Mus musculus. Put plainly: Inhibition of hedgehog signaling pathway in mouse NIH/3T3 cells assessed as downregulation of Shh-induced ptch1 mRNA expression levels at 100 nM after 36 hrs by RT-qPCR analysis. It counts as cell-based. A digest of the protocol: as §5
For series [18], the species on record is Mus musculus. Put plainly: Inhibition of hedgehog signaling pathway in mouse C3H10T1/2 cells assessed as downregulation of Shh-induced ptch1 mRNA expression levels at 100 nM after 36 hrs by RT-qPCR analysis. It counts as cell-based. A digest of the protocol: as §5
Series [19] is filed under the species Mus musculus. Put plainly: Inhibition of hedgehog signaling pathway in mouse NIH/3T3 cells harboring sufu shRNA assessed as downregulation of Gli1 mRNA expression at 100 nM by RT-qPCR analysis. It counts as cell-based.
For series [20], the species on record is Mus musculus. Put plainly: Inhibition of hedgehog signaling pathway in mouse NIH/3T3 cells harboring sufu shRNA assessed as downregulation of ptch1 mRNA expression at 100 nM by RT-qPCR analysis. It counts as cell-based.
The species named for series [21] is Mus musculus. Put plainly: Inhibition of hedgehog signaling pathway in mouse Shh Light2 cells harboring Gli1 plasmid assessed as reduction in Gli1-mediated transcriptional activity at 100 nM by luciferase reporter gene assay. It counts as cell-based.
The species entered for series [22] is Mus musculus. The experiment in a line: Inhibition of hedgehog signaling pathway in mouse Shh Light2 cells harboring Gli2 plasmid assessed as reduction in Gli2-mediated transcriptional activity at 100 nM by luciferase reporter gene assay. It counts as cell-based.
The subject of another series is Medulloblastoma cell. Put plainly: Antiproliferative activity against mouse Ptch+/- p53-/- medulloblastoma cells assessed as reduction in cell proliferation up to 30 uM after 72 hrs by MTS assay. It counts as functional, cell-based. A digest of the protocol: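 Tumor cells obtained from ptch+/−;p53−/− medulloblastoma allografts by mechanical mincing and collagenase digestion. Cultured in Neurobasal A with B-27, EGF 20 ng/mL, bFGF 20 ng/mL, nonessential amino acids and N-acetylcysteine 60 μg/mL. Exposed to compounds for 72 h, then proliferation read by MTS assay. Data given as mean ± SD.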
For orientation: Tetrazolium assays rely on reduction of a dye to a coloured formazan, in cell work by metabolically active cells.

pEC50, pIC50: −log10 of the molar value. The source made the active and inactive calls. No cut-off for these calls is given here.

Turning to `C[C@H](CO)N1C[C@H](C)[C@H](CN(C)S(=O)(=O)c2ccc(Cl)cc2Cl)Oc2c(NC(=O)C3CC3)cccc2C1=O`, the negative logarithm of the EC50 (pEC50) (commonly the negative decadic logarithm of the EC50, by convention in mol/L) in series [1] is 7.22. Also, in series [2], the negative logarithm of the IC50 (pIC50) (in general, the negative decadic logarithm of the IC50, by convention in mol/L) is 6.42. Moreover, in the series filed under Mus musculus [3], the inhibition – broadly, the change of the read-out against control, counted positive when it falls – turned out to be 67%. Moreover, the inhibition entry in the series listed under Mus musculus [4] and in the series filed under Mus musculus [5] was “inactive” each time.

In the case of `COc1ccc(CN2C[C@@H]3CN(S(=O)(=O)c4ccc(Cl)cc4)CC[C@@H]3Oc3c(NC(=O)C4CC4)cccc3C2=O)cc1` (racemic), the negative logarithm of the IC50 (pIC50) in [6] was 7.60; in series [7] it was 7.64; in series [8] it was 7.52; in series [2], 7.64; with KB, less than 4.70; in series [11] it was 7.45. For the same compound, the figures for the pIC50 in series [12] and in series [13] were 7.43 and 7.40, respectively. Besides, the inhibition in vivo at 25 mg/kg in series [9] was found to be 57.5%. Also, in the series on Mus musculus [10], the Activity entry was “Non-Toxic”. Moreover, the inhibition in vivo at 50 mg/kg in [14] came to 73.4%.

In turn, `CS(=O)(=O)c1ccc(C(=O)Nc2ccc(Cl)c(-c3ccccn3)c2)c(Cl)c1` [VISMODEGIB] gave a pIC50 in [2] of 7.41. The compound further registered an inhibition in the series filed under Mus musculus [3] of 93%. For the same compound, the inhibition result in the series filed under Mus musculus [15], in the series listed under Mus musculus [16], in the series filed under Mus musculus [17], in the series listed under Mus musculus [18] and in the series on Medulloblastoma cell was “Active” each time. Besides, the inhibition entry in the series filed under Mus musculus [19], in the series filed under Mus musculus [20], in the series listed under Mus musculus [21] and in the series listed under Mus musculus [22] was “inactive” each time.
